Source: ChEMBL document CHEMBL4382192, “Discovery of a potent dual ALK and EGFR T790M inhibitor” (Eur J Med Chem, 2017)

Key:
[1] = test system: Phosphatidylinositol 4,5-bisphosphate 3-kinase catalytic subunit alpha isoform (Homo sapiens), P42336 [E545K]; assay: Binding affinity to human partial length PIK3CA E545K mutant (R108 to N1068 residues) expressed in mammalian expression system assessed as residual binding level at 1 uM by Kinomescan method relative to control
[2] = molecular target: MAP kinase-interacting serine/threonine-protein kinase 2 (Homo sapiens) (UniProt Q9HBH9); assay: Binding affinity to wild-type human partial length MKNK2 (G63 to S388 residues) expressed in mammalian expression system assessed as residual binding level at 1 uM by Kinomescan method relative to control
[3] = test system: Leucine-rich repeat serine/threonine-protein kinase 2 (Homo sapiens), Q5S007 [G2019S]; assay: Binding affinity to human partial length LRRK2 G2019S mutant (H970 to E2527 residues) expressed in mammalian expression system assessed as residual binding level at 1 uM by Kinomescan method relative to control
Outline: (§1)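 Kinome-wide selectivity panel run by the KINOMEscan method, with the test compound at a single concentration of 1 μM. Wild-type and mutant kinases were profiled in the same screen.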

[4] = molecular target: Mitogen-activated protein kinase kinase kinase kinase 2 (Homo sapiens) (UniProt Q12851); assay: Binding affinity to wild-type human partial length MAP4K2 (M1 to G318 residues) expressed in mammalian expression system assessed as residual binding level at 1 uM by Kinomescan method relative to control
[5] = molecular target: Cyclin-dependent kinase 2 (Homo sapiens) (UniProt P24941); assay: Binding affinity to wild-type human full length CDK2 (M1 to L298 residues) expressed in bacterial expression system assessed as residual binding level at 1 uM by Kinomescan method relative to control
[6] = test system: Receptor-type tyrosine-protein kinase FLT3 (Homo sapiens), P36888 [UNDEFINED MUTATION]; assay: Binding affinity to human partial length FLT3 ITD/F691L double mutant expressed in bacterial expression system assessed as residual binding level at 1 uM by Kinomescan method relative to control; outline: as §1
[7] = molecular target: SRSF protein kinase 2 (Homo sapiens) (UniProt P78362); assay: Binding affinity to wild-type human full length SRPK2 (M1 to S686 residues) expressed in bacterial expression system assessed as residual binding level at 1 uM by Kinomescan method relative to control
Outline: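 Single-point kinome-wide KINOMEscan binding panel, test compound at 1 μM, run by the provider's standard protocol.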

[8] = molecular target: Citron Rho-interacting kinase (Homo sapiens) (UniProt O14578); assay: Binding affinity to wild-type human partial length CIT (M68 to E432 residues) expressed in bacterial expression system assessed as residual binding level at 1 uM by Kinomescan method relative to control
[9] = molecular target: Tyrosine-protein kinase ZAP-70 (Homo sapiens) (UniProt P43403); assay: Binding affinity to wild-type human partial length ZAP70 (D20 to G299 residues) expressed in mammalian expression system assessed as residual binding level at 1 uM by Kinomescan method relative to control
[10] = test system: Receptor-type tyrosine-protein kinase FLT3 (Homo sapiens), P36888 [D835V]; assay: Binding affinity to human partial length FLT3 D835V mutant (V592 to Y969 residues) expressed in bacterial expression system assessed as residual binding level at 1 uM by Kinomescan method relative to control; outline: as §1
[11] = molecular target: Serine/threonine-protein kinase Nek5 (Homo sapiens) (UniProt Q6P3R8); assay: Binding affinity to wild-type human partial length NEK5 (M1 to M279 residues) expressed in bacterial expression system assessed as residual binding level at 1 uM by Kinomescan method relative to control
[12] = molecular target: Mast/stem cell growth factor receptor Kit (Homo sapiens) (UniProt P10721); assay: Binding affinity to wild-type human partial length KIT (I571 to D952 residues) expressed in bacterial expression system assessed as residual binding level at 1 uM by Kinomescan method relative to control
[13] = molecular target: Ribosomal protein S6 kinase alpha-5 (Homo sapiens) (UniProt O75582); assay: Binding affinity to wild-type human partial length N-terminal RPS6KA5 kinase domain 1 expressed in bacterial expression system assessed as residual binding level at 1 uM by Kinomescan method relative to control
[14] = molecular target: Mitogen-activated protein kinase kinase kinase 4 (Homo sapiens) (UniProt Q9Y6R4); assay: Binding affinity to wild-type human partial length MAP3K4 (G1319 to E1608 residues) expressed in bacterial expression system assessed as residual binding level at 1 uM by Kinomescan method relative to control
[15] = molecular target: NUAK family SNF1-like kinase 2 (Homo sapiens) (UniProt Q9H093); assay: Binding affinity to wild-type human partial length SNARK (P22 to A333 residues) expressed in mammalian expression system assessed as residual binding level at 1 uM by Kinomescan method relative to control
[16] = molecular target: Receptor tyrosine-protein kinase erbB-2 (Homo sapiens, UniProt P04626); assay: Inhibition of recombinant His-tagged human ErbB2 cytoplasmic domain expressed in baculovirus expression system by Z-LYTE assay
[17] = Metabolic stability in mouse liver microsomes assessed as parent compound remaining at 1 uM after 30 mins in presence of NADPH by LC/MS/MS analysis; assay type: ADME, Microsome; settings: read-out: Stability
Outline: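 Compound at 1 μM final with 0.5 mg/mL microsomal protein in 100 mM phosphate buffer pH 7.4 at 37 °C, started by adding an NADPH-regenerating system. Reactions were quenched with cold acetonitrile at 0 and 30 min and spun down. Supernatant was analysed by LC-MS/MS. The 0-min sample, quenched before NADPH addition, was set as 100%, and percent parent remaining came from peak areas.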

[18] = molecular target: Death-associated protein kinase 2 (Homo sapiens) (UniProt Q9UIK4); assay: Binding affinity to wild-type human full length DAPK2 (M1 to S370 residues) expressed in bacterial expression system assessed as residual binding level at 1 uM by Kinomescan method relative to control
[19] = molecular target: Tyrosine-protein kinase Blk (Homo sapiens, UniProt P51451); assay: Inhibition of recombinant full length His-tagged human Blk cytoplasmic domain expressed in Baculovirus expression system by Z-LYTE assay
[20] = test system: Receptor-type tyrosine-protein kinase FLT3 (Homo sapiens), P36888 [D835H]; assay: Binding affinity to human partial length FLT3 D835H mutant (V592 to Y969 residues) expressed in bacterial expression system assessed as residual binding level at 1 uM by Kinomescan method relative to control; outline: as §1
[21] = molecular target: Serine/threonine-protein kinase Chk2 (Homo sapiens) (UniProt O96017); assay: Binding affinity to wild-type human partial length CHEK2 (S253 to E574 residues) expressed in bacterial expression system assessed as residual binding level at 1 uM by Kinomescan method relative to control
[22] = molecular target: Tyrosine-protein kinase Lyn (Homo sapiens) (UniProt P07948); assay: Binding affinity to wild-type human partial length LYN (C219 to Q511 residues) expressed in bacterial expression system assessed as residual binding level at 1 uM by Kinomescan method relative to control
[23] = molecular target: Serine/threonine-protein kinase D1 (Homo sapiens) (UniProt Q15139); assay: Binding affinity to wild-type human partial length PRKD1 (G551 to E870 residues) expressed in bacterial expression system assessed as residual binding level at 1 uM by Kinomescan method relative to control

Chain of Tyrosine-protein kinase Blk (P51451 whole entry, the tested form may be a part): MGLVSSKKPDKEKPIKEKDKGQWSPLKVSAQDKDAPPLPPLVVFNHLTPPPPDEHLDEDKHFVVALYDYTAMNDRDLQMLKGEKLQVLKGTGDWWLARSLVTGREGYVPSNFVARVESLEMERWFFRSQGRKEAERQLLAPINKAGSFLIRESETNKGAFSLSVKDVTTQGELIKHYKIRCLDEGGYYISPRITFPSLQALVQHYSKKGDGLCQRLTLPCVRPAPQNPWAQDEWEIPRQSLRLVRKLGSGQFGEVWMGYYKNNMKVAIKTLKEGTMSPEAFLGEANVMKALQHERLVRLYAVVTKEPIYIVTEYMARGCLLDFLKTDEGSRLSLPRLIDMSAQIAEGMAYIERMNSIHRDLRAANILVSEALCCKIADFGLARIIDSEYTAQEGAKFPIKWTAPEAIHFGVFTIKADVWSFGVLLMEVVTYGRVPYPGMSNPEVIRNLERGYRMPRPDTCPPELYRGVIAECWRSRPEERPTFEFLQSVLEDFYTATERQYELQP
Chain of Mitogen-activated protein kinase kinase kinase 4 (Homo sapiens) (Q9Y6R4 whole entry, the tested form may be a part): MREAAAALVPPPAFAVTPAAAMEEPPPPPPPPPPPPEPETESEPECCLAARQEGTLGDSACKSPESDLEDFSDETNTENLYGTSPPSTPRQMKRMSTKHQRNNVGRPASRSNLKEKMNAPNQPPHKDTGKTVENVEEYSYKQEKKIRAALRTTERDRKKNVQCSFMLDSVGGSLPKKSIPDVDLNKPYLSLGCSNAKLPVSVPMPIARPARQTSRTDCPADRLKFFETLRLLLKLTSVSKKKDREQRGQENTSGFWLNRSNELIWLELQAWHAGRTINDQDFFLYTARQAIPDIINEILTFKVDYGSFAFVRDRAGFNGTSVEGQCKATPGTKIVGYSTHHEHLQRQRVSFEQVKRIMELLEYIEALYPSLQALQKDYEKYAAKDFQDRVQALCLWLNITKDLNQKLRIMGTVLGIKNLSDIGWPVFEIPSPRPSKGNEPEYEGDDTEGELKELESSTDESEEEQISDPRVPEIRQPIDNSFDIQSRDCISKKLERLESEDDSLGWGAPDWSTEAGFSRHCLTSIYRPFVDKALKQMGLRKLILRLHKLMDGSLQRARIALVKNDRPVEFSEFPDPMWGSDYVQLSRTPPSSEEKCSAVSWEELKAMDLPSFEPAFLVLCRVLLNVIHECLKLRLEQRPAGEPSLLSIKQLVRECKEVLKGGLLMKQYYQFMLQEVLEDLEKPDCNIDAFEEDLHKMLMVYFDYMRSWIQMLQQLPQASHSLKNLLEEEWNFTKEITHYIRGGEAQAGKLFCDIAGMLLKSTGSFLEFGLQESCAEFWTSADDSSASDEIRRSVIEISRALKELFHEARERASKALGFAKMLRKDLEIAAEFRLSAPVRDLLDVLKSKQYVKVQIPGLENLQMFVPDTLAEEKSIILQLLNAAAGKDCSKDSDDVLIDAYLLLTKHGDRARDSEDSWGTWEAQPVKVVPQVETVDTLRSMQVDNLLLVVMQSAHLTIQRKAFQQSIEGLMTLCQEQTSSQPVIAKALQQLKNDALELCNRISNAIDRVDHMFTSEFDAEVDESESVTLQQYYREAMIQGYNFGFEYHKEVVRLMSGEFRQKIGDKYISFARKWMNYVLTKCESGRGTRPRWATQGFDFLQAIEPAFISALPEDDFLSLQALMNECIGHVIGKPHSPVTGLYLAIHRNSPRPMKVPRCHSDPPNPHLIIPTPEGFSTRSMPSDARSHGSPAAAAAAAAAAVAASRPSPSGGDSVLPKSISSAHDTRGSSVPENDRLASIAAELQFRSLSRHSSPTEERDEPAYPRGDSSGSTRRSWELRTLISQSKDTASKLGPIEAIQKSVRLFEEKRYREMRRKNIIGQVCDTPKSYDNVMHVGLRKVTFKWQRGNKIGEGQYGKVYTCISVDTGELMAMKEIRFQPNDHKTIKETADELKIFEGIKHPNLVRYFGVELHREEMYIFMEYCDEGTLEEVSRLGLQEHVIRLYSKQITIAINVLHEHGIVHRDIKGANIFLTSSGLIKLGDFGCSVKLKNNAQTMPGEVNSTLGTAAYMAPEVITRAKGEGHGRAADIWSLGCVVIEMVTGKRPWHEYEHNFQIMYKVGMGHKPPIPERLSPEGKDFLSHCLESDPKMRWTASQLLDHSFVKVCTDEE
Chain of Tyrosine-protein kinase Lyn (Homo sapiens) (P07948 2-512 limits assumed): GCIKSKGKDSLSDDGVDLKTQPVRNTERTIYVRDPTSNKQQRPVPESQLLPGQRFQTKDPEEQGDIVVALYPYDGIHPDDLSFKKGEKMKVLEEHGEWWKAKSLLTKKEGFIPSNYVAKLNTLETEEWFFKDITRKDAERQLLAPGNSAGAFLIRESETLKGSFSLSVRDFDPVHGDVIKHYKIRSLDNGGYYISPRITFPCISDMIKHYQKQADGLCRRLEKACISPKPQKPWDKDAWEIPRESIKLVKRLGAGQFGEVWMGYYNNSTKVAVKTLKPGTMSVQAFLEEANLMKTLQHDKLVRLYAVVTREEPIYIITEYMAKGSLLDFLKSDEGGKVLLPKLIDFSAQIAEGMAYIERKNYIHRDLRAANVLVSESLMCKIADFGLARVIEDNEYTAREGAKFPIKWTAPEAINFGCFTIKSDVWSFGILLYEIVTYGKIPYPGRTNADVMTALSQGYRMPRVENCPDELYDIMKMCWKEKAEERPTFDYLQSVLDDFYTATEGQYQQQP
Chain of Serine/threonine-protein kinase Chk2 (Homo sapiens) (O96017 whole entry, the tested form may be a part): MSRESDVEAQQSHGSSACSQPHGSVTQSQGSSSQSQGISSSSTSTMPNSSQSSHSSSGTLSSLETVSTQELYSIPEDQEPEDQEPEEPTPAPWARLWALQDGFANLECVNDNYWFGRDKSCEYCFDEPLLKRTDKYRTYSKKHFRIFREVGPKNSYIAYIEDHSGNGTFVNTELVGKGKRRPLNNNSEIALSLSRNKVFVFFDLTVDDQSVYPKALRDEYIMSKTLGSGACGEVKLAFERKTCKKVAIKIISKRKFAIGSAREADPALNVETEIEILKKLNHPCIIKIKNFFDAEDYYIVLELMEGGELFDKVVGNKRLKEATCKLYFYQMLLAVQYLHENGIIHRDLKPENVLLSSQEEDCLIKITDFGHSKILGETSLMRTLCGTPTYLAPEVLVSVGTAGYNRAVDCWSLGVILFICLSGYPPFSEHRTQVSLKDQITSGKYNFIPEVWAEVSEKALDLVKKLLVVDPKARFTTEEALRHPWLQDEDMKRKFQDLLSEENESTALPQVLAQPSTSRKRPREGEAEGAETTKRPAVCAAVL
Chain of MAP kinase-interacting serine/threonine-protein kinase 2 (Homo sapiens) (Q9HBH9 whole entry, looked up, the tested form may be a part): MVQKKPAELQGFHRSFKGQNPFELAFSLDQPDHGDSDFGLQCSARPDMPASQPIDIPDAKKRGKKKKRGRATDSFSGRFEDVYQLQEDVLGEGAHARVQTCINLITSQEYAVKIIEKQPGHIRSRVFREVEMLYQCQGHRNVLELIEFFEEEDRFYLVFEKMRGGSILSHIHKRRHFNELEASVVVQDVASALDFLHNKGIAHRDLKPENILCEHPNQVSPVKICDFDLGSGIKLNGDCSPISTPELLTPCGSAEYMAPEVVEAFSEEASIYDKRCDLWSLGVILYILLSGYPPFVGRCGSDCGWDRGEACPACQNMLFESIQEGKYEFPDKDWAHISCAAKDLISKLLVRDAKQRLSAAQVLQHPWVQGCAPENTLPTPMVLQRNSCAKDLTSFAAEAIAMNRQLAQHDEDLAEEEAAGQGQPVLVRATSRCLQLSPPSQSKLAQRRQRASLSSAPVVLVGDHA
Chain of Serine/threonine-protein kinase Nek5 (Homo sapiens) (Q6P3R8 whole entry, the tested form may be a part): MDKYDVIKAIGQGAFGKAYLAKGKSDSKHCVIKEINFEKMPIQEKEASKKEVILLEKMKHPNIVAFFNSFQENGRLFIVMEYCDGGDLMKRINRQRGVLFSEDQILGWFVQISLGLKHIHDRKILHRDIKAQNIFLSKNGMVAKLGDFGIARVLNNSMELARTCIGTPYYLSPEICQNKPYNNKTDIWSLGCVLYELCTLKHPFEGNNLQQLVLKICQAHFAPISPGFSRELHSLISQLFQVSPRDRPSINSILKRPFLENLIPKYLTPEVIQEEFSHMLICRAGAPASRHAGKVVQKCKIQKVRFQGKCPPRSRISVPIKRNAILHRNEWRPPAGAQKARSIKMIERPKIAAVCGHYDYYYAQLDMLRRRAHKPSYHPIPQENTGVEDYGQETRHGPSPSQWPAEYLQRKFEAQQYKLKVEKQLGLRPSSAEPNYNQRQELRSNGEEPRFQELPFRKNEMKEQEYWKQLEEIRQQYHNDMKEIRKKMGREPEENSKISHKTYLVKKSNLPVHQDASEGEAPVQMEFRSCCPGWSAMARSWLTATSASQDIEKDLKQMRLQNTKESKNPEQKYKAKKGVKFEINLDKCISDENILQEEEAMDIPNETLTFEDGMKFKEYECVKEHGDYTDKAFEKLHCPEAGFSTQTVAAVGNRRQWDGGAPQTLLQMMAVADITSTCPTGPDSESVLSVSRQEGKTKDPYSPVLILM
Chain of SRSF protein kinase 2 (Homo sapiens) (P78362 whole entry, looked up, the tested form may be a part): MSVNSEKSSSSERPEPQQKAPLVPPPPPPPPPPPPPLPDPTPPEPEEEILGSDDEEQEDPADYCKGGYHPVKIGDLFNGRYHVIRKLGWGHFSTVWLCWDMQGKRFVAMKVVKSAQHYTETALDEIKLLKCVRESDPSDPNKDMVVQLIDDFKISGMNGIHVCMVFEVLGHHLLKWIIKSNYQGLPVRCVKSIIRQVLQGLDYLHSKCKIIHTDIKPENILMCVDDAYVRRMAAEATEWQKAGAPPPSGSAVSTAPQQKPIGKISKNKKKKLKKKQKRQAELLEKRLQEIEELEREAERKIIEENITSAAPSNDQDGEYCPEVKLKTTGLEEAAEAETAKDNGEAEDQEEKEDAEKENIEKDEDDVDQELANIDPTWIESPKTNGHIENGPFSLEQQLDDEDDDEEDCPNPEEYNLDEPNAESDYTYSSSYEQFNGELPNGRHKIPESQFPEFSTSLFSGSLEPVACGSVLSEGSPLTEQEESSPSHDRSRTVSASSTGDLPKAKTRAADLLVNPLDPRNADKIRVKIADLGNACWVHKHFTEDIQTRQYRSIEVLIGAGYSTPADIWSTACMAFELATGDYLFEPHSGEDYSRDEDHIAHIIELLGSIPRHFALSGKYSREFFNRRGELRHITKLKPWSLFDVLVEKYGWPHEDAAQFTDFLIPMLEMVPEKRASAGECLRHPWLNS

In the case of `C=CC(=O)Nc1cc(Nc2ncc(Cl)c(Nc3ccccc3S(=O)(=O)C(C)C)n2)c(OC)cc1N(C)CCN(C)C`, the Activity [1] is reported as 54%, the Activity [2] is reported as 26% and the Activity [3] is reported as 0.95%. It also gave an Activity [4] of 77%, an Activity [5] of 83% and an Activity [6] of 3.6%. For the same compound, the Activity [7] was 99%, the Activity [8] was 99% and the Activity [9] was 77%. For the same compound, the Activity [10] was 2.4%, the Activity [11] was 80% and the Activity [12] was 39%. It also gave an Activity [13] of 85%, an Activity [14] of 67% and an Activity [15] of 1.2%. The IC50 [16] was 0.037 µM, the remaining at 0.5 h, 1 µM [17] was 12% and the Activity [18] was 47%. The IC50 [19] was 0.008 µM, the Activity [20] was 1.6% and the Activity [21] was 0.35%. It also gave an Activity [22] of 57% and an Activity [23] of 1.2%.
